Test system: MS2 coat protein
Experiment: apparent Kd, MS2 coat protein; higher = weaker binding; RNA-MaP array; FMN 200 µM where present
Outline: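 Designs were transcribed by stalled E. coli RNA polymerase on Illumina sequencing-chip clusters. They were titrated with SNAP-549-labelled MS2 coat protein from 0.7 or 1.5 nM, doubling to 3 µM, without and then with constant ligand. Buffer: 100 mM Tris-HCl pH 7.5, 80 mM KCl, 4 mM MgCl2, BSA, DTT, yeast tRNA, Tween-20. Green signal was normalised to red-channel RNA signal and control-cluster median Fmax. Apparent Kd is the median of filtered per-cluster binding-curve fits.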

[1] = designed as: OFF switch for flavin mononucleotide, no ligand
[2] = ligand present: flavin mononucleotide, designed as: OFF switch for flavin mononucleotide
[3] = designed as: ON switch for flavin mononucleotide, no ligand
[4] = ligand present: flavin mononucleotide, designed as: ON switch for flavin mononucleotide

Sequence	apparent Kd [1] [nM]	apparent Kd [2] [nM]	apparent Kd [3] [nM]	apparent Kd [4] [nM]
GGGUACGCAGGAUAUACAUGAAAAAAAAAAAAAAAAAAAAAACAUGAGGAUCACCCAUGUAGAAGGGCGUAUCC	232	571		
UCUUUCCGGAAUAUAAGUUGACUUCAGGAUAUCACAUGAGGAUCACCCAUGUGAUGCUUUAUUGCUGAGAAGGGAAGUCAUACC	11.7	38.6		
ACAUGAGGAUCACCCAUGUAUACAUAGGAUAUUGAGGAUCAGGGAUGUUUUACAGGAUAUGUCUACGAGAAGGAUGCAAGUACA			33.5	28.6
GGAAACUACGAGAAGGACAUGUGGUCCUUCAGUUACAUGAGGAUCACCCAUGUAGGAUAUCGUAGUUUCAGGAUCGUGAGAUCU	35.4	13.7		
AAACAUGUCCGAGGAUAUCUGGAAACAAUUCCAAGAGAAGGCGGACAUGAGGAUCACCCAUGUCUCUCCUCAUCAAAUCCAAGU	11.2	67.1		
GUAGCAAUCGGAGGAUAUUCAUACCGGAAACGGACAUGAGGAUCACCCAUGUCGCGAAAGCGUUGGGAGAAGGCCGAUUGCUAC			220	21.3
CAUGCCUGCACAGGAUAUCAUACAUGAGGAUCACCCAUGUCUAACAACACAUGAGAAGGGUGCAUGCCUGGGCGAAGUUUUGUG			24.3	6.22
AAUUAUUUACAGAAGGAGUAAGAUUAUGUAUUACUAGGAUAUGUUCACAUGAGGAUCACCCAUGUCAUUGUAGGUUUUUUAUGU	12	9.95		
UUGGACGUCGUAGGAUAUGUAGGAUAUUCCUACAUGAGGAUCACCCAUGUUGACAUGGAAGAAGGCCAGAAGGACGAUGUCCAU			930	100
AGGAAACAUGAGGAUCACCCAUGUGAGGAUAUUUGAAAGAAAAGAAAAGAAAGAAGAAGAAGAAGGCACAAGAA	32.4	35.5		
CACAUGGUUACAGGAUAUGUUAGGUUGCUGUUUAUUGGAUAUUAAAUUAUUACAGAAGGGUAAUACAUGAGGAUCACCCAUGUG			129	29.4
GUAUCUUAUGAGAAGGCGAUCAUGAAACAUGAUCGAGGAUAUCAUGUAAACAUGAGGAUCACCCAUGUAUGGGUAUUAUGGUAU			95	80.2
ACUUAUGAAGGAUAUACUGGCGACAUGCGCUCAACACGCGCACAUGAGGAUCACCCAUGUAGAAGGUCAAACAU	27.5	45.5		
CCUAGUUGGUAAGGAUAUCCUACACUAUUCUGACCCGUGCAAGCUACAUGAGGAUCACCCAUGUGGGAGAAGGUGCGUCAACAU	10.1	10.2		
AGUGUCAUCGAGAAGGCCUCAUGGACAUGAGGAUCACCCAUGUAAAAUGGGAGGAUAUCGAUGAUACAGCUACGUUUCGUAGCA			226	69.7
UUGGACGUCGUAGGAUAUGUCGGAUAUUCCUACAUGAGGAUCACCCAUGUUGACAUGGAAGAAGGACAGAAGGACGAUGUCCAU			4.52	3.87
AAGGUACGAGGAUAUACAUAGAUACAGACACAUGUUCAAGUACAUGAGGAUCACCCAUGUAGAAGGCGUAUAUA	38.7	160		
AAUCGCGGUCGAAAGCGGUUGCAUGAGGAUAUCCUGAGACAUGAGGAUCACCCAUGUAGACUGCAGGAGAAGGCAUGGAAAGAA			244	21.1
GGUUUGGGAGGAUAUGGUUUUAAUAACAUGAGGAUCACCCAUGUAAAUAGAUCUUCGAGGCCAGAAGGCUCGGGCC	63.8	120		
AAGCUCUGUGAGAAGGCGCCCUUUGCGGUUGGGCGAGGAUAUCACAUGAGGAUCACCCAUGUCGGUGCAUCAGACAGCGUAUAA	215	40.3		
CCCACACUUGUGAGGAUAUGGAUAGCUGCUGCUGAUUAGAAGGCACAUGAGGAUCACCCAUGUCACCCUCAUGG	278	255		
AAGUCGUGAGGAUAUACAUGGAUAUACAUUUAUGUAAAACUACAUGAGGAUCACCCAUGUAGAAGGCACGAAUA	50.7	128		
UCCCGUUGUCAGAAGGCUCCUCGUAACCCGAGGAGAGGAUAUGACACAUGAGGAUCACCCAUGUGCCCGGUCGUGACAAAGGUG	11.7	158		
AAAAAACAUGAGGAUCACCCAUGUAAAAAAAACACAGGAUAUCCCUUUUUUAAAAAAAAAGGAGAAGGGUGAAAAA			41.6	32.9

Sequence	apparent Kd [1] [nM]	apparent Kd [2] [nM]	apparent Kd [3] [nM]	apparent Kd [4] [nM]
GGUACUCAAAGAGUACUUGGUCGAACAUGAGGAUCACCCAUGUAGGAUAUGCUAAGCAAGAAGUAGCAGAAGGACAUGUGCAGC	14.8	56.5		
CCACGUCACAUGAACAUGAGGAUCACCCAUGUAAAUUCUCAUGAGGAUAUGGAUCCUAAUUGGAUCCAGAAGGCAUGGACGUGG			842	348
CAACAGUCAGGAUAUGCAAAAAAAAAAAAAAAAAAAAAAAAGCAGAAGGGACAUGAGGAUCACCCAUGUUGUCG	30	16.7		
AACGCUAAAGGAUAUACAUGAGGAUCACCCAUGUUGAGGAAGGUUAGAUGAGGAGUAAGUAGAAGGUUAGACGA	29.2	25.7		
GCAUACAUUCGAGGAUAUCGGUGAACAAAUUAACGAGAAGGCGAUAUAAUUUUUAAUCUUAUAAACAUGAGGAUCACCCAUGUA			21.8	19.5
ACAUUAAGUGCAGGAUAUGCCAACCUGGGUUCGGUAGAAGGGCACAUGAGGAUCACCCAUGUAGCGGUGGGUUGGGCCAAGGUU	13.3	35.6		
GGCGGCAAUGAGAAGGGUCACAUGAGGAUCACCCAUGUGCUCUUCGCCGUGACAGGAUAUCAUCGCCGUCAGGUUAGAUUUUUG	7.26	26.1		
CUCAUGAGAGGAUAUACAUGAGGAUCACCCAUGUUCUUAUCUCGUCGGGCUCCAUUACGUAGAAGGCUCAUUUG	29.4	46.9		
UCGUUGUCAGGAUAUCGUUAAUUUAAUUGUUUGUAUUAGUUCGAGAAGGGACAUGAGGAUCACCCAUGUUUGCU	31	86.8		
AUAUUGUGAGGAUAUGAACUUAGAAUCGAAAGAUACUAAGUUCAGAAGGCACAUGAGGAUCACCCAUGUUUCUC	86	875		
GGAUAGGACAGAGGAUAUACGUGCUAGAGAGACUAGCAAAAUUUCCUCACAUGAGGAUCACCCAUGUAGAAGGCUGUCCUAUCG	16.3	432		
GUUUAGUGAGGAUAUGUGGCGUGGAUCGAGCGCGGUCGGCUACAGAAGGCACAUGAGGAUCACCCAUGUUUCUC	106	280		
AUUAUUUACAUAGGAUAUUGUUACAUGAGGAUCACCCAUGUUAUUUGGGAAUUAGGAAUAUUUUACAAGAAGGAUGUUGUUACA			87.4	67
CUAAUUCAUGUAGGAUAUGCGUGGCGAAGCUAUGCAGAAGGACAUGAGGAUCACCCAUGUCUUUCCGUCUGCGUACAGACGGAA	24.7	201		
UUUUUGUCAGGAUAUCUAAUCUAGAUGUUCGCAUCUAGAUUAGAGAAGGGACAUGAGGAUCACCCAUGUAGUUU	61.9	253		
AUCCUACAUGAGGAUCACCCAUGUGACGCCUCGAUAGGAUAUGCGUGUGCCUUGGCGCAUGCAGAAGGAUUGUAGC			43.6	237
AUCUUUAACAUAGGAUAUAGUAUGAAGGUUUAUUUAGAAGGAUGUCACAUGAGGAUCACCCAUGUAAUAGGAUUACCCAUGUAU	29.8	21.9		
GCAGGUUUACGAGGAUAUGGGUGGUACGGACAUGAGGAUCACCCAUGUCUCCCAGAAGGCGUAGCCCAACAAAGAGAACAGGAG			160	22.5
GAAUAGUUGAGAGGAUAUGUAUUAUUGUAGGAUACAGAAGGUUUUAACAUGAGGAUCACCCAUGUAGGACUAUAUAUGUGAAUA			15.2	13.2
UUACUACAUGAGGAUCACCCAUGUCAGGAUAUUGUCUAUACUUUGGAAUAUGUGUCGACAAGAAGGGACUAUAU	23.5	39.9		
AUAAAUAAGGCGCACAUGAGGAUCACCCAUGUACGGACUAGCAAGGAUAUCAGCGUCGGGUGCAAUGAGAAGGUGUGUGUCAAG			45.1	74.4
CUUUUGUGAGGAUAUCAGUAGUAAAAAAAUAAAAUUACUACUGAGAAGGCACAUGAGGAUCACCCAUGUUCCUU	26.8	31.6		
AGAUGGCGAGGAUAUACAUGAGGAUCACCCAUGUGAAGAAUAAUAGUGAGGAAGAAAAGUAGAAGGCGCUGUCA	45.5	209		
GUGUACAGAGGAUAUACUUAUGGAGUUACGAAAGUAACUUCACAUGAGGAUCACCCAUGUAGAAGGCUGUACAC	27.3	31		

— the EternaBench riboswitch data
